Data reported in ChEMBL document CHEMBL1138344, “Nuclear magnetic resonance fragment-based identification of novel FKBP12 inhibitors” (J Med Chem, 2007).

Test system: not listed separately
Experiment: Metabolic stability in human liver microsomes
Type: ADME, Microsome
Method in brief: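 Pooled human liver microsomes with an NADPH-generating system (DETAPAC, NADP+, glucose-6-phosphate, G6P dehydrogenase) in 50 mM potassium phosphate pH 7.4. Started by adding compound from a 5 mM stock (FK506 stock 0.5 mM). Aliquots taken at 0, 10, 25, 40 and 60 min and extracted with dichloromethane/isopropanol 3:1. Half-life determined.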

Row | SMILES | half-life [min]
1 | COC(=O)C1COCCN1C(=O)CSc1ccc(C(C)C)cc1 (configuration not stated) | 40
2 | CC(C)c1ccc(SCC(=O)N2CCOCC2C(=O)O)cc1 (configuration not stated) | > 60
3 | CC(C)c1ccc(SCC(=O)N2CCOCC2C(=O)OCCCc2cccnc2)cc1 (configuration not stated) | 40
4 | COc1ccc(CCC(=O)N2CCOCC2)cc1 | 40
5 | COC(=O)C1COCCN1C(=O)C(F)(F)Sc1ccc(C(C)C)cc1 (configuration not stated) | 40
6 | COC(=O)[C@@H]1CCCCN1C(=O)C(=O)c1cc(OC)c(OC)c(OC)c1 | 40
7 | CC(C)c1ccc(SCC(=O)N2CCOCC2)cc1 | 40
8 | C=CC[C@@H]1/C=C(\C)C[C@H](C)C[C@H](OC)[C@H]2O[C@@](O)(C(=O)C(=O)N3CCCC[C@H]3C(=O)O[C@H](/C(C)=C/[C@@H]3CC[C@@H](O)[C@H](OC)C3)[C@H](C)[C@@H](O)CC1=O)[C@H](C)C[C@@H]2OC [TACROLIMUS ANHYDROUS] | > 60

Target: not listed separately
Experiment: Inhibition of testosterone 6-hydroxylase
Parameters: species or system Homo sapiens
Method in brief: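 Pooled human liver microsomes with an NADPH-generating system (DETAPAC, NADP+, glucose-6-phosphate, G6P dehydrogenase) in 50 mM potassium phosphate pH 7.4. Compound added, then testosterone substrate; 10 min shaking at 37 °C, stopped with cold ethyl acetate. Read-out is 6-hydroxytestosterone formation. IC50 estimated, or determined in detail for some compounds.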

Row | SMILES | IC50 [nM]
9 | CC(C)c1ccc(SCC(=O)N2CCOCC2C(=O)OCCCc2cccnc2)cc1 (configuration not stated) | 810
10 | C=CC[C@@H]1/C=C(\C)C[C@H](C)C[C@H](OC)[C@H]2O[C@@](O)(C(=O)C(=O)N3CCCC[C@H]3C(=O)O[C@H](/C(C)=C/[C@@H]3CC[C@@H](O)[C@H](OC)C3)[C@H](C)[C@@H](O)CC1=O)[C@H](C)C[C@@H]2OC [TACROLIMUS ANHYDROUS] | 2260

Target: Peptidyl-prolyl cis-trans isomerase FKBP1A (Homo sapiens, UniProt P62942)
Sequence (P62942 whole entry): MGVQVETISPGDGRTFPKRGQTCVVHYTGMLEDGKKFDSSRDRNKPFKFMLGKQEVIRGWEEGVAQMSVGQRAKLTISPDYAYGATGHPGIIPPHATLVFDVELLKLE

Row | SMILES | Kd [µM]
11 | Cc1ccc(OCC(=O)N2CCOCC2)cc1C | 231
12 | CC(C)c1ccc(OCC(=O)N2CCOCC2)cc1 | 100
13 | O=C(COc1ccccc1F)N1CCOCC1 | 357
14 | O=C(COc1ccc(F)cc1)N1CCOCC1 | 576
15 | O=C(CSc1ccc2ccccc2c1)N1CCOCC1 | > 1400
16 | COc1cc(CNCc2cccs2)ccc1OCC(=O)N1CCOCC1 | > 5000
17 | CC(C)c1ccc(SCC(=O)N2CCOCC2C(=O)O)cc1 (configuration not stated) | 426
18 | CC(C)c1ccc(SCC(=O)N2CCOCC2C(=O)OCCCc2cccnc2)cc1 (configuration not stated) | 5.6
19 | CC(C)c1ccc(S(=O)(=O)CC(=O)N2CCOCC2C(=O)OCCCc2ccc[n+]([O-])c2)cc1 (configuration not stated) | 1280
20 | CSc1ccccc1NC(=O)Cn1c(-c2cscn2)nc2ccccc21 | > 4000
21 | Cc1cc(OCC(=O)N2CCOCC2)ccc1NC(=O)OCc1ccccc1 | > 1500
22 | Cc1ccc(C(C)C)c(OCCNC(=O)c2ccccc2OCC(=O)N2CCOCC2)c1 | > 2500
23 | O=C(COc1cccc(Cl)c1)N1CCOCC1 | 755
24 | Cc1cc(OCC(=O)N2CCOCC2)cc(C)c1Cl | 231
25 | Cc1cc(C)c(OCC(=O)N2CCOCC2)c(C)c1 | > 1500
26 | CC(=O)c1cccc(NS(=O)(=O)N2CCCCC2)c1 | 552
27 | CCc1ccc(OCC(=O)N2CCOCC2)cc1 | 123
28 | O=[N+]([O-])c1ccc(NS(=O)(=O)N2CCCCC2)cc1 | 167
29 | Cc1cc(C)c(C)c(OCC(=O)N2CCOCC2)c1 | > 1000
30 | c1ccc2c(c1)nc(-c1cscn1)n2Cc1ccc(-c2nnn[nH]2)cc1 | > 3000
31 | Cc1ccc(NS(=O)(=O)N2CCCCC2)cc1 | 289
32 | CCc1ccccc1OCC(=O)N1CCOCC1 | > 1500

Row | SMILES | Kd [µM]
33 | CC(C)NS(=O)(=O)c1ccc(OCC(=O)N2CCOCC2)cc1 | > 1000
34 | CCOc1ccc(OCC(=O)N2CCOCC2)cc1 | 576
35 | Cc1ccc(NS(=O)(=O)c2ccc(OCC(=O)N3CCOCC3)cc2)cc1 | > 1000
36 | O=C(COc1ccc2c(c1)OCO2)N1CCOCC1 | 576
37 | Cc1ccc(OCC(=O)N2CC(C)OC(C)C2)cc1C (configuration not stated) | > 5000
38 | Cc1cc(C)cc(NS(=O)(=O)N2CCCCC2)c1 | > 1860
39 | CC(C)c1ccccc1OCC(=O)N1CCOCC1 | > 2500
40 | CCOc1ccc(NS(=O)(=O)N2CCCCC2)cc1 | > 1230
41 | Cc1cc(OCC(=O)N2CC(C)OC(C)C2)cc(C)c1Cl (configuration not stated) | > 5000
42 | Cc1ccc(Cl)cc1NS(=O)(=O)N1CCCCC1 | > 3700
43 | O=S(=O)(Nc1ccc2c(c1)oc1ccccc12)N1CCCCC1 | > 3700
44 | Nc1cccc(OCC(=O)N2CCOCC2)c1 | > 5000
45 | Cc1cc(S(=O)(=O)N2CCCC2)ccc1OCC(=O)N1CCOCC1 | 576
46 | COC(=O)C1COCCN1C(=O)CS(=O)(=O)c1ccc(C(C)C)cc1 (configuration not stated) | 505
47 | Cc1ccc(SCC(=O)N2CCOCC2)cc1 | 15
48 | Cc1cc(S(=O)(=O)Nc2cccc(C(F)(F)F)c2)ccc1OCC(=O)N1CCOCC1 | 576
49 | COc1cc2c(cc1NS(=O)(=O)N1CCCCC1)oc1ccccc12 | > 3700
50 | COc1ccc(CCC(=O)N2CCOCC2)cc1 | 204
51 | O=C(CSc1ccccc1)N1CCOCC1 | 15.3
52 | COC(=O)C1COCCN1C(=O)C(F)(F)Sc1ccc(C(C)C)cc1 (configuration not stated) | 190
53 | O=C(O)c1cc(C(F)(F)F)ccc1SCC(=O)N1CCOCC1 | 453
54 | CC(C)c1ccc(SC(F)(F)C(=O)N2CCOCC2)cc1 | 2.8

Row | SMILES | Kd [µM]
55 | O=C(Cn1c(-c2cscn2)nc2ccccc21)Nc1ccc(Cl)cc1 | > 4000
56 | Nc1nc(-c2nc3ccccc3[nH]2)cs1 | 98
57 | COc1ccc(OCC(=O)N2CCOCC2)cc1 | 357
58 | O=C(COc1cc(Cl)c(Cl)cc1Cl)N1CCOCC1 | 450
59 | O=C(Nc1ccc(OCC(=O)N2CCOCC2)cc1)c1ccccc1F | > 1500
60 | CC1CN(C(=O)CSc2ccccc2)CC(C)O1 (configuration not stated) | 726
61 | Cc1ccc(SCC(=O)N2CC(C)OC(C)C2)cc1 (configuration not stated) | > 4000
62 | O=C(COc1ccccc1)N1CCOCC1 | > 1030
63 | Cc1cc(Cl)ccc1OCC(=O)N1CCOCC1 | > 1000
64 | Cc1nnc(SCC2=NOCC2)n1-c1ccccc1 | 39
65 | Cc1ccc2cccc(SCC(=O)N3CCOCC3)c2n1 | > 1400
66 | N#Cc1ccccc1Cn1c(-c2cscn2)nc2ccccc21 | > 4000
67 | Fc1ccc(Cn2c(-c3cscn3)nc3ccccc32)c(Cl)c1 | > 4000
68 | COC(=O)[C@@H]1CCCCN1C(=O)C(=O)c1cc(OC)c(OC)c(OC)c1 | 3
69 | CCCCNS(=O)(=O)c1ccc(OCC(=O)N2CCOCC2)cc1 | 755
70 | O=C(COc1ccc(S(=O)(=O)NC2CCCC2)cc1)N1CCOCC1 | 755
71 | O=C(Nc1cccc(Cl)c1Cl)c1ccccc1OCC(=O)N1CCOCC1 | > 5000
72 | Brc1ccccc1Cn1c(-c2cscn2)nc2ccccc21 | > 3000
73 | O=S(=O)(Nc1ccc(F)cc1)N1CCCCC1 | 319
74 | O=C(CSc1cccc2cccnc12)N1CCOCC1 | > 1400
75 | Clc1cccc(Cl)c1Cn1c(-c2cscn2)nc2ccccc21 | > 4000
76 | FC(F)(F)c1cccc(Cn2c(-c3cscn3)nc3ccccc32)c1 | > 3000

Row | SMILES | Kd [µM]
77 | O=C(Cn1c(-c2cscn2)nc2ccccc21)Nc1ccccc1F | > 4000
78 | O=C(Nc1ccc(OCC(=O)N2CCOCC2)cc1)c1ccccc1Cl | > 2500
79 | Cc1ccc(OCC(=O)N2CCOCC2)c(C)c1 | > 1000
80 | O=S(=O)(Nc1cc(Cl)cc(Cl)c1)N1CCCCC1 | 155
81 | Cc1ccc(-c2ccc(OCC(=O)N3CCOCC3)cc2)cc1 | 755
82 | O=C(COc1ccc(Cl)cc1Cl)N1CCOCC1 | > 1030
83 | Cc1ccc(NS(=O)(=O)N2CCCCC2)c(C)c1 | 287
84 | Cc1cc(OCC(=O)N2CCOCC2)ccc1C(C)C | 187
85 | CC1CN(C(=O)COc2ccccc2Cl)CC(C)O1 (configuration not stated) | > 5000
86 | O=C(CSc1ccc(Cl)cc1)N1CCOCC1 | 15
87 | O=C(O)c1ccccc1SCC(=O)N1CCOCC1 | > 3700
88 | O=C(Nc1ccc(OCC(=O)N2CCOCC2)cc1)c1cccnc1 | > 5000
89 | CC(C)c1ccc(SCC(=O)O)cc1 | > 4000
90 | Cc1ccc(NS(=O)(=O)N2CCCCC2)cc1Cl | 135
91 | Cc1ccc(S(=O)(=O)CC(=O)N2CCOCC2)cc1 | > 5000
92 | c1ccc2c(c1)nc(-c1cscn1)n2CCCc1nnn[nH]1 | > 1500
93 | Cc1cc(OCC(=O)N2CCOCC2)cc(C(C)C)c1Cl | 576
94 | CC(C)c1ccc(CCC(=O)N2CCOCC2)cc1 | 2.3
95 | Cc1cc(N)cc(C)c1OCC(=O)N1CCOCC1 | > 2400
96 | O=S(=O)(Nc1ccc(Br)cc1)N1CCCCC1 | 299
97 | c1ccc2[nH]c(-c3cscn3)nc2c1 [THIABENDAZOLE] | 60
